Experimental data taken from PubChem BioAssay.
The source made the active and inactive calls.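 How the source made its calls, unless noted: active means GFP response above 150% of the DMSO level; inconclusive means fewer than 70 events counted for a yeast strain; inactive means the rest.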

Columns and labels:
[1] = hit retest on RPL19A-GFP reporter strain – cell-based, S. cerevisiae, flow cytometry, cherry picks, mother/daughter gates, confirmation (AID 2270;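 active means GFP response below 50% of the DMSO control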); details: 3 h, at 10 µM, stronger effect = lower value, 100 = same GFP as DMSO wells
[2] = yeast TOR pathway reporter LAP4-GFP change – cell-based, cherry picks, flow cytometry, mother/daughter gates, confirmation (AID 2271;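 active means GFP response above 150% of the DMSO control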;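 further: ratio of sample to DMSO plate mean so 100% equals DMSO level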); details: S. cerevisiae LAP4-GFP strain, 3 h, at 10 µM, stronger effect = higher value, 100 means same as DMSO control
Outline: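 Test system: GFP-fusion yeast strain / Amount: 0.2 OD600 cells / Buffer or medium: SC medium / Dosing: 10 µM single dose / Incubation: compound exposure 3 h at 30 °C, end-over-end rotation / Detection: HT flow cytometry, GFP fluorescence channel / Evaluation: median GFP fluorescence as percent of plate-mean DMSO wells / Control set: DMSO-only negative wells, rapamycin 400 ng/mL positive wells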

[3] = TOR pathway reporter MEP2-GFP, retest of hits – S. cerevisiae, flow cytometry GFP, cherry picks, confirmation (AID 2272;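 active means GFP response above 150% of the DMSO control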;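 further: ratio of well signal to plate DMSO mean so 100% equals DMSO level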); details: S. cerevisiae MEP2-GFP strain, 3 h, at 10 µM, stronger effect = higher value
[4] = yeast AGP1-GFP fluorescence change, single-dose – cell-based, flow cytometry, S. cerevisiae, cherry picks, confirmation (AID 2273);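 further: median GFP channel fluorescence over the whole cell population gate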; details: S. cerevisiae AGP1-GFP strain, 3 h, at 10 µM
[5] = TOR pathway CIT2 reporter hit retest – S. cerevisiae, GFP fusion, cherry picks, mother/daughter gates, confirmation (AID 2274); details: S. cerevisiae CIT2-GFP strain, flow cytometry, 3 h, at 10 µM, stronger effect = higher value
[6] = measured here: daughter cell gate
[7] = measured here: mother cell gate
[8] = measured here: daughter cell gate response
[9] = measured here: mother cell gate response

| SMILES | GFP response vs DMSO [1] | GFP response vs DMSO [1, 6] | GFP response vs DMSO [1, 7] | GFP response relative to DMSO [2] | GFP response relative to DMSO [2, 8] | GFP response relative to DMSO [2, 9] | GFP response vs DMSO [3] | GFP response, % of DMSO [4] | GFP response, % of DMSO [5] | GFP response, % of DMSO [5, 6] | GFP response, % of DMSO [5, 7] |
| --- | --- | --- | --- | --- | --- | --- | --- | --- | --- | --- | --- |
| COC(=O)c1sc(-c2ccc(C(C)(C)C)cc2)cc1NC(=O)CCC(=O)O | 98.6% (inactive) | 97.3% | 98.9% | 98.7% (inactive) | 95.6% | 100% | 100% (inactive) | 95.4% (inactive) | 97.8% (inactive) | 96.5% | 98.7% |
| O=C1Nc2ccccc2/C1=C\C(=O)c1ccccc1 | 99% (inactive) | 96.4% | 91.9% | 228% (active) | 180% | 236% | 128% (inactive) | 103% (inactive) | 109% (inactive) | 110% | 104% |
| FC(F)(F)c1cc(-c2cccs2)nc2cc(-c3cccs3)nn12 | 103% (inactive) | 102% | 102% | 97% (inactive) | 97.5% | 97.3% | 103% (inactive) | 95.1% (inactive) | 93% (inactive) | 92% | 94.4% |
| O=S(=O)(c1ccc(Oc2ccccc2)cc1)N1CCOCC1 | 98.2% (inactive) | 98.4% | 98.2% | 96.2% (inactive) | 95.6% | 97.2% | 100% (inactive) | 94.1% (inactive) | 93.9% (inactive) | 94.8% | 94.4% |
| O=[N+]([O-])/C=C/c1cn(Cc2ccc(F)cc2)c2ccccc12 | 103% (inactive) | 104% | 102% | 113% (inactive) | 110% | 115% | 105% (inactive) | 94.5% (inactive) | 104% (inactive) | 105% | 101% |
| COc1ccc(-c2csc(NC(=O)CSc3nc(C)nc4sc(C(=O)O)c(C)c34)n2)cc1 | 100% (inactive) | 99% | 100% | 85.4% (inactive) | 87.9% | 89% | 102% (inactive) | 104% (inactive) | 102% (inactive) | 99.7% | 103% |
| Cc1cccc(OCCN2CSC(=S)N(C)C2)c1 | 95.6% (inactive) | 94.4% | 92.7% | 174% (active) | 161% | 167% | 168% (inactive) | 118% (inactive) | 131% (inactive) | 130% | 122% |
| CCCc1cc(=O)n(-c2nc3ccccc3s2)[nH]1 | 102% (inactive) | 102% | 101% | 101% (inactive) | 101% | 99.4% | 99% (inactive) | 104% (inactive) | 97.3% (inactive) | 97.4% | 96.8% |
| O=c1c2ccccc2nc(-c2ccccc2)n1CCN1CCOCC1 | 101% (inactive) | 102% | 101% | 97% (inactive) | 97.5% | 98.4% | 101% (inactive) | 106% (inactive) | 98.8% (inactive) | 95.6% | 96.8% |
| COc1ccc(C(=O)Nc2cccc(C)c2)cc1 | 98.2% (inactive) | 99.3% | 96.9% | 109% (inactive) | 108% | 107% | 108% (inactive) | 101% (inactive) | 111% (inactive) | 108% | 108% |
| C=CCNC(=O)/C(=C\c1ccc(OC)cc1)NC(=O)c1ccc([N+](=O)[O-])cc1 | 97.4% (inactive) | 97.6% | 98.7% | 97.3% (inactive) | 99.7% | 96.2% | 96.6% (inactive) | 100% (inactive) | 108% (inactive) | 108% | 110% |
| Cc1ccc(C(C(=O)NC2CCCCC2)N(CCCN2CCOCC2)C(=O)c2snc(C(N)=O)c2N)cc1 (stereo not drawn) | 101% (inactive) | 102% | 102% | 105% (inactive) | 102% | 104% | 99.5% (inactive) | 104% (inactive) | 102% (inactive) | 98.3% | 103% |
| COc1cc(NC(=O)c2ccccc2F)ccc1NC(=O)c1cc2ccccc2o1 | 87.2% (inactive) | 90.2% | 88.8% | 97% (inactive) | 97.5% | 97.3% | 107% (inactive) | 101% (inactive) | 100% (inactive) | 97.4% | 98.1% |
